How the values were obtained:
[1] = target: T1, CARM1 (Homo sapiens, UniProt Q86X55); type: biochemical; settings: compound at 100 μM; substrates PABP1, CA150, SmB, histone H3
T1 sequence (Q86X55 1-608): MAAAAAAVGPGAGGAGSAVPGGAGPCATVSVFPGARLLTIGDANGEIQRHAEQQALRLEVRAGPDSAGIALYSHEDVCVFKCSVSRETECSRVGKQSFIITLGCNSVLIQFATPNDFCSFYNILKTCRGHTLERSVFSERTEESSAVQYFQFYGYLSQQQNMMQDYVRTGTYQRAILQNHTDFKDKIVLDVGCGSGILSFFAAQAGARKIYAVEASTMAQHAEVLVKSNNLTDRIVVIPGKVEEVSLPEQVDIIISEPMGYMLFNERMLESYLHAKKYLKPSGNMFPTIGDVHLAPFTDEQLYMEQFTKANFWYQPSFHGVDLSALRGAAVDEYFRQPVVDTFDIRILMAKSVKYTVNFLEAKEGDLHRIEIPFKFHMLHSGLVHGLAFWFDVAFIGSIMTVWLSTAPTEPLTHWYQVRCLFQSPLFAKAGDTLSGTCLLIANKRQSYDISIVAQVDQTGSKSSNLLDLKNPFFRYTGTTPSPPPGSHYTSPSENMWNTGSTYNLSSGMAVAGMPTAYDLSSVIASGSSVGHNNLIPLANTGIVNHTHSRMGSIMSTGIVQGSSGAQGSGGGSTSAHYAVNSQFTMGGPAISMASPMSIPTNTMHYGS
Method in brief: (§1)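 Recombinant enzyme (0.1–0.2 μM) and substrate (0.5–1.5 μM) are incubated with [methyl-³H]AdoMet (85 Ci/mmol) in PBS pH 7.4. Test compound is present at 100 μM. Reactions run 90 min at 30 °C, are resolved by SDS/PAGE and transferred to PVDF. The membrane is sprayed with Enhance and exposed to film overnight. Substrate bands are located by Ponceau S, excised and counted (dpm) for graphic depiction.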

[2] = target: T2, SET7 (Homo sapiens, UniProt Q8WTS6); test: In vitro methylation assay, SET7 with histone H3 as substrate; type: biochemical; settings: compound at 100 μM
T2 sequence (Q8WTS6 1-366): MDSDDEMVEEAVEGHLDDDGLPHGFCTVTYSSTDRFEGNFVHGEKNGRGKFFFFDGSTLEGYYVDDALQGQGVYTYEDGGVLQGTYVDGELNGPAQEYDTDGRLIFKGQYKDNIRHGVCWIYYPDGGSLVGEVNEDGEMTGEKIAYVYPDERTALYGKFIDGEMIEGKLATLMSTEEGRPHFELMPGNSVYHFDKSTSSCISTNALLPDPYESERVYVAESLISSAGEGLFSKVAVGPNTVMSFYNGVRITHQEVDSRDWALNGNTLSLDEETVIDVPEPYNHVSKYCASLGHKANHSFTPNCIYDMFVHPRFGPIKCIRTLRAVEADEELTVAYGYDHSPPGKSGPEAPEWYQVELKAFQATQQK

[3] = target: T3, Suv39H1 (Homo sapiens, UniProt O43463); test: In vitro methylation fluorograph, Suv39H1 with H3 as substrate; type: biochemical; settings: compound at 100 μM
T3 sequence (O43463 1-412): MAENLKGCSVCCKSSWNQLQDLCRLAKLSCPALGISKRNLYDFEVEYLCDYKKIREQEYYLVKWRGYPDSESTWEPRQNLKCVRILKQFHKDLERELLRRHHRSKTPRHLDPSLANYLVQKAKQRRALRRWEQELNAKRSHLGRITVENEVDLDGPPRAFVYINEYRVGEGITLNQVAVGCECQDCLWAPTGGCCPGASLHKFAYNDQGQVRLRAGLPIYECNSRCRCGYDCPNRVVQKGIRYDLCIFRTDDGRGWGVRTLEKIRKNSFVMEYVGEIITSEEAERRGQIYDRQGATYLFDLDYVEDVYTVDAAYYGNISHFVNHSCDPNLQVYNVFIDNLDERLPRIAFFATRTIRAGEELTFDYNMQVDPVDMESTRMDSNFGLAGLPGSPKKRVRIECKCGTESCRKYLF
Method in brief: as §1

[4] = tested on: LNCaP cells; test: Cell viability by Cell Titer-Glo; type: cell-based; settings: at concentrations that impacted the luciferase assay
Method in brief: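 LNCaP cells are grown in phenol-red-free RPMI1640 with 10% charcoal-stripped FCS and transfected with PSA(ARE)-LUC and CMV-Renilla. After 12 h they are treated with 20 nM DHT plus increasing concentrations of test compound. After 42–44 h, cells are washed twice with PBS and harvested, and 1/6 of them is assayed with CellTiter-Glo luminescent reagent for ATP-based viability.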

[5] = target: PRMT3 (Homo sapiens, UniProt O60678); test: In vitro methylation fluorograph, PRMT3 with NPL3 and rpS2 as substrates; type: biochemical; settings: compound at 100 μM
Sequence of PRMT3 (O60678 whole entry, species assumed): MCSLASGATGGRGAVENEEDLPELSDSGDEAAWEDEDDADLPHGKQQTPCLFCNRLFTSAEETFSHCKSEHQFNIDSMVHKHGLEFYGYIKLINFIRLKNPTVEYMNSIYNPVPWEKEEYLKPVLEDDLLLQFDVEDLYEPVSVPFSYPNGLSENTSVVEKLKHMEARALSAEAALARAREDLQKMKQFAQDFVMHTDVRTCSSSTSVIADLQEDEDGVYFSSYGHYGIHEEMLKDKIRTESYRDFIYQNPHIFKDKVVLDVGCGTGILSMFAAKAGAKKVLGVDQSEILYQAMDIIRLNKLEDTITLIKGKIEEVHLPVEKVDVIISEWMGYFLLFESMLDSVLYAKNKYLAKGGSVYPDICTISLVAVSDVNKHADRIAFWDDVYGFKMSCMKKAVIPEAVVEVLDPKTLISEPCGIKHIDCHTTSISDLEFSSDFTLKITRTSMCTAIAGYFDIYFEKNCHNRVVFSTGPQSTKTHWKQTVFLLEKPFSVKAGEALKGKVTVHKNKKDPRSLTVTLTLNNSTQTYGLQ
Method in brief: as §1

[6] = target: T4, G9a (Homo sapiens, UniProt Q96KQ7); test: In vitro methylation fluorograph, G9a with H3 as substrate; type: biochemical; settings: compound at 100 μM
T4 sequence (Q96KQ7 1-1210): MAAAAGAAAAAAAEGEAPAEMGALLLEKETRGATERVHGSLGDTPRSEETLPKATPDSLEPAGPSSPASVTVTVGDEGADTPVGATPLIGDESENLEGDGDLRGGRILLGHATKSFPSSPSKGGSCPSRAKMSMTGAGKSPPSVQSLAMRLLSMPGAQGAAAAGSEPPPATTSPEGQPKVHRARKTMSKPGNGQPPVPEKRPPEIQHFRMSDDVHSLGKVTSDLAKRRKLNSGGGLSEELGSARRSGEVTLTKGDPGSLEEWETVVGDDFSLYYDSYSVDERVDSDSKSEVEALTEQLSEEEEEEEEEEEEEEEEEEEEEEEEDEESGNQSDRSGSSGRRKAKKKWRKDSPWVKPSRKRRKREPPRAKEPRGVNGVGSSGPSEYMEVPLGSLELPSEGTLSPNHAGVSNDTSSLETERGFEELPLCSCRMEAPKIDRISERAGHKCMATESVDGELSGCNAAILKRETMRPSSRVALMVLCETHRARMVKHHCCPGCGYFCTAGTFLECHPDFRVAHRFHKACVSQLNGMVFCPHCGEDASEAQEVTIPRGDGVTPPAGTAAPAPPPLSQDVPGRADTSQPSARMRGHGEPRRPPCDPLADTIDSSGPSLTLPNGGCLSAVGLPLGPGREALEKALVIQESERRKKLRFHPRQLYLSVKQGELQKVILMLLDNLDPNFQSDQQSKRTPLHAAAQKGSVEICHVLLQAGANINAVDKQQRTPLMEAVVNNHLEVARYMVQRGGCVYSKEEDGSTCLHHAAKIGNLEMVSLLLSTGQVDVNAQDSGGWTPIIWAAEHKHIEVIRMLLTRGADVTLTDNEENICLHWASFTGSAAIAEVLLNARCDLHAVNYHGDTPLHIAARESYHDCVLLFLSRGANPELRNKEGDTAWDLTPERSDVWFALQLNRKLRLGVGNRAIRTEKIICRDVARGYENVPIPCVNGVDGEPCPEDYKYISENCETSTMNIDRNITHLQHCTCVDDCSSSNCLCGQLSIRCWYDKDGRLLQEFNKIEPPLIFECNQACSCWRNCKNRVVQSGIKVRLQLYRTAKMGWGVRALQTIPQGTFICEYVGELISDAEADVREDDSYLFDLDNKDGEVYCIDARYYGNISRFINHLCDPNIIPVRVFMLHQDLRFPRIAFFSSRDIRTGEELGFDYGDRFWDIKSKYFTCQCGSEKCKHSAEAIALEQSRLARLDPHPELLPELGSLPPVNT
Method in brief: as §1

[7] = target: T1, CARM1; test: In vitro methylation assay, CARM1 with PABP1 as substrate; type: biochemical; settings: for effect against PABP1 methylation by CARM1 (fluorograph): compound at 20 μM
[8] = target: DOTL1 (Homo sapiens, UniProt Q8TEK3); test: In vitro methylation fluorograph, DOTL1 with nucleosome as substrate; type: biochemical; settings: compound at 100 μM
Sequence of DOTL1 (Q8TEK3 whole entry): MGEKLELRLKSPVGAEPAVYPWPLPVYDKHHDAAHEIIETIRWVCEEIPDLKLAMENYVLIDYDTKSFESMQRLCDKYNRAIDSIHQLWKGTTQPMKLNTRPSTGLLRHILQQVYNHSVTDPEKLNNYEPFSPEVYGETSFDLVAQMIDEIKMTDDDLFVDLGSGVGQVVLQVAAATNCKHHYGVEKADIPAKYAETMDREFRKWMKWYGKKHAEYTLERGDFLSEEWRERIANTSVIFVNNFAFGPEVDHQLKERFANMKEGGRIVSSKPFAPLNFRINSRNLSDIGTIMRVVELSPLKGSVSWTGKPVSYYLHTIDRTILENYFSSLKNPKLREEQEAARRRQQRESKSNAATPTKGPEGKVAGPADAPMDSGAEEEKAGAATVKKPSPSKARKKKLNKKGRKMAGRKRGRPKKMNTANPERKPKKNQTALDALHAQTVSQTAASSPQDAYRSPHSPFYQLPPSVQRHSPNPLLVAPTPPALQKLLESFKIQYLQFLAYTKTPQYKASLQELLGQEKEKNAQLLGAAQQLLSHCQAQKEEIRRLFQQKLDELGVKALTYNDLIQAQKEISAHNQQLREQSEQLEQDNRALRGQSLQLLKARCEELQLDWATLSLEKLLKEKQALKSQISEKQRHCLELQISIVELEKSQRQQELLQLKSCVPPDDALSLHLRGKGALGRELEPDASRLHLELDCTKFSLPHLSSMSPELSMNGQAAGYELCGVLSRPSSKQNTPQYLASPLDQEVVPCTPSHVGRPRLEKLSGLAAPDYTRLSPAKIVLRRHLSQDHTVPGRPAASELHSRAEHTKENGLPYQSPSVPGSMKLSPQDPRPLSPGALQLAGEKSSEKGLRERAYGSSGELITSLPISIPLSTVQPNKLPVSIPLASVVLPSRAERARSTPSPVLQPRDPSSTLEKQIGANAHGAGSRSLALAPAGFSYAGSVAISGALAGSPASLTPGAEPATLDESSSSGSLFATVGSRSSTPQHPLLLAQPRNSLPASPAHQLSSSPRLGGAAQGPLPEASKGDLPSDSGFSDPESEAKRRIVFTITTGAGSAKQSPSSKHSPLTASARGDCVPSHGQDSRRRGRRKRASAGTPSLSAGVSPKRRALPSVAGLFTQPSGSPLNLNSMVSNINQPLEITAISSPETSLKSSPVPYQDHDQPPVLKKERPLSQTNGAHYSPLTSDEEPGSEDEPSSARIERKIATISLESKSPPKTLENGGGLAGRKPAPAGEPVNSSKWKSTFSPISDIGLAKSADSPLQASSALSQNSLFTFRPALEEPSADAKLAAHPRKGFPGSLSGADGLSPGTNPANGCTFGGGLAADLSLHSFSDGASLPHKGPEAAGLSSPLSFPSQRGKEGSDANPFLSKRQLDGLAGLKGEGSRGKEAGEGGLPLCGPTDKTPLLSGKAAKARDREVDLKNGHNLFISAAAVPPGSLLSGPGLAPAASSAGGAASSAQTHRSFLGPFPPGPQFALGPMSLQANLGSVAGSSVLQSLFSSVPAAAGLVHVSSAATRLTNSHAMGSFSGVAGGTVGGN
Method in brief: as §1

[9] = tested on: Flag-PABP1 methylation in HEK293 cells; test: Tetracycline-inducible Flag-PABP1 methylation reporter system in HEK293 cells; type: cell-based, human; settings: tetracycline-induced Flag-PABP1, methyl-specific PABP1 antibody
Method in brief: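 HEK293 cells engineered with a tetracycline-controlled TetR repressor carry tetO-regulated Flag-PABP1. Tetracycline is added with test compound to induce Flag-PABP1. Lysates are resolved by SDS-PAGE, where Flag-PABP1 migrates slower than endogenous PABP1. Its methylation is detected by immunoblot with an in-house methyl-specific PABP1 antibody.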

[10] = target: PRMT5 (Homo sapiens, UniProt O14744); test: In vitro methylation fluorograph, PRMT5 with histone H4 as substrate; type: biochemical; settings: compound at 100 μM
Sequence of PRMT5 (O14744 whole entry, species assumed): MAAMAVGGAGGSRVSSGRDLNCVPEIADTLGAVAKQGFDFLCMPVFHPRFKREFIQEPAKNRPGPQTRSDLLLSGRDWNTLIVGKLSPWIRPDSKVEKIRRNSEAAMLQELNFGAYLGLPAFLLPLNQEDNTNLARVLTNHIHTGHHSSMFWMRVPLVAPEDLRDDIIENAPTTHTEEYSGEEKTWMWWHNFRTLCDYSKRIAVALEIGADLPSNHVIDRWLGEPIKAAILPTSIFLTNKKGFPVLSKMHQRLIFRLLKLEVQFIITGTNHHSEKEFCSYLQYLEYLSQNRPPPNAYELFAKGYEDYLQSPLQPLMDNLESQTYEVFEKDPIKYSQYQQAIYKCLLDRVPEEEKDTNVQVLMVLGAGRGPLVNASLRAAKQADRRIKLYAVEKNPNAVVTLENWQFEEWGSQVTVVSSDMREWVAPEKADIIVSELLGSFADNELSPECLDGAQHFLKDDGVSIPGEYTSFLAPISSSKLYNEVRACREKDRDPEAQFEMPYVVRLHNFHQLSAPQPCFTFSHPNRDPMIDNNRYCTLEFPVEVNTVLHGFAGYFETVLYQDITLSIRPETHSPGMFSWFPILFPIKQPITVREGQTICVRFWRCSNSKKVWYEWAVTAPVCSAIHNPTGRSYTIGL
Method in brief: as §1

[11] = tested on: PSA promoter in LNCaP cells; test: PSA luciferase assay in LNCaP cells; type: cell-based, human; settings: two days, relative to CMV-Renilla control
Method in brief: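 LNCaP cells are grown in phenol-red-free RPMI1640 with 10% charcoal-stripped FCS and seeded ~20 h before Lipofectamine transfection with 300 ng PSA(ARE)-LUC and 2 ng humanized CMV-Renilla. After 12 h, cells receive 20 nM DHT plus test compound at increasing concentrations. After 42–44 h, 5/6 of the washed, harvested cells go to a dual luciferase assay, normalised to Renilla. Values are mean ± SD of triplicates.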

Row | effect against PABP1 methylation by CARM1 (fluorograph) [7] | Structure (SMILES) | inhibition of CARM1 activity on various substrates (fluorograph) [1] | activity against SET7 (fluorograph) [2] | activity against Suv39H1 (fluorograph) [3] | effects on cell viability [4] | inhibition of PRMT3 (fluorograph) [5] | activity against G9a (fluorograph) [6] | enzyme preference of inhibition (in words) ([7]; series 7a-m, IC50 determination vs PRMT1, CARM1, SET7 (Table S1)) | activity against DOTL1 (fluorograph) [8] | inhibition of Flag-PABP1 methylation [9] | inhibition of PRMT5 (fluorograph) [10] | concentration effective on PSA reporter activity [11] [µM]
1 |  | O=C1/C(=C/c2ccc(O)c(Br)c2)CN(Cc2ccccc2)C/C1=C\c1ccc(O)c(Br)c1 [7g, 1-benzyl-3,5-bis(3-bromo-4-hydroxybenzylidene) piperidin-4-one] | strongly inhibited | No significant activity | No significant activity | no or little effects | able to inhibit to some extent | No significant activity | preferably inhibited CARM1 | No significant activity | able to inhibit |  | 
2 | no effect | Cc1ccc(CN2C/C(=C\c3ccc(O)c(Br)c3)C(=O)/C(=C/c3ccc(O)c(Br)c3)C2)cc1 [8c] |  |  |  |  |  |  |  |  |  |  | 
3 |  | O=C1/C(=C/c2ccc(O)c(Br)c2)CN(Cc2cccc(Cl)c2)C/C1=C\c1ccc(O)c(Br)c1 [8e] | strongly inhibited | No significant activity | No significant activity |  | able to inhibit to some extent | No significant activity |  | No significant activity | only 7g was able to inhibit | high inhibition | 
4 | no effect | O=C1/C(=C/c2ccc(O)c(Br)c2)CN(CCCc2ccccc2)C/C1=C\c1ccc(O)c(Br)c1 [8k] |  |  |  |  |  |  |  |  |  |  | 
5 |  | O=C1/C(=C/c2ccc(O)c(Br)c2)CN(CC(=O)c2ccccc2)C/C1=C\c1ccc(O)c(Br)c1 [8l] | strongly inhibited | No significant activity | No significant activity | no or little effects |  | No significant activity |  | No significant activity | only 7g was able to inhibit | high inhibition | 30

Reference: article PMC3487391 (Journal of medicinal chemistry, 2011)
